# Tests used:
# [1] = % dose converted to 2-amino-5-chlorophenyl sulfate; assay type: ADME
# Procedure, shortened: (§1)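 Groups of two to four mice received single 100 mg/kg oral doses of each compound. Urine was pooled over 0-24 h, and the 2-amino-5-chlorophenyl sulfate excreted in 24 h per mouse was quantified as the marker of p-chloroaniline release.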
# [2] = % dose converted to 4-(S-amino-N-{[(4-chlorophenyl)amino]carbonyl}sulfonimidoyl)benzoic acid (compound 41); assay type: ADME
# Mus musculus [3] = experiment: In vivo antitumor activity against subaxillary implanted 6C3HED lymphosarcoma implanted in C3H mice at a dose of 150 mg/kg administered perorally twice daily for a period of 8 days.; assay type: functional; conditions: for Inhibition: route oral, 150 mg/kg; for inhibition in vivo at 150 mg/kg: Mus musculus, 6C3HED, po, 192 h
# Procedure, shortened: (§2)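 6C3HED lymphosarcoma was carried in C3H mice. Compound was dosed at the stated route and schedule for 8 days (daily, twice daily, or days 1, 3, 5, 7) and tumor growth inhibition was scored against controls. The table value is the lowest dose giving >80% inhibition, or the highest dose tested. Deaths per group were recorded.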
# CCRF-CEM = experiment: In vitro cytotoxicity against CCRF-CEM cells; assay type: functional, cell-based; conditions: Homo sapiens
# Procedure, shortened: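 CCRF-CEM cells were grown in culture for 72 h with compound. The value is the concentration that inhibited growth to 50% of control growth.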
# [4] = (§3) Metabolic breakdown to the o-sulfate of p-chloroaniline (2-amino-5-chlorophenyl sulfate) by giving 100 mg/kg oral doses of the compound; assay type: ADME, organism-based; set-up: dose 100 mg/kg, route oral; conditions: in vivo; procedure, shortened: as §1
# Mus musculus [5] = experiment: (§4) In vivo antitumor activity of compound against subaxillary implanted 6C3HED lymphosarcoma implanted in C3H mice at a dose of 75 mg/kg administered perorally twice daily for a period of 8 days.; assay type: functional; conditions: 192 h, route oral; procedure, shortened: as §2
# Mus musculus [6] = experiment: as §4; assay type: functional; conditions: route oral
# Procedure, shortened: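 Oral dosing twice daily for 8 days in C3H mice bearing 6C3HED lymphosarcoma. Read-out is percent tumor growth inhibition relative to controls, with deaths per group also recorded. The full in vivo protocol is given in an earlier report.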
# Mus musculus [7] = experiment: In vivo antitumor activity against subaxillary implanted 6C3HED lymphosarcoma implanted in C3H mice at a dose of 300 mg/kg administered perorally daily for a period of 8 days.; assay type: functional; conditions: 192 h, route oral; procedure, shortened: as §2
# Mus musculus [8] = experiment: In vivo antitumor activity against subaxillary implanted 6C3HED lymphosarcoma implanted in C3H mice at a dose of 300 mg/kg administered perorally twice daily for a period of 8 days.; assay type: functional; conditions: 192 h, route oral; procedure, shortened: as §2
# Mus musculus [9] = experiment: In vivo antitumor activity of compound against subaxillary implanted 6C3HED lymphosarcoma implanted in C3H mice at a dose of 300 mg/kg administered intraperitoneally daily for a period of 8 days.; assay type: functional; conditions: ip, 192 h, route intraperitoneal; procedure, shortened: as §2
# Mus musculus [10] = experiment: In vivo antitumor activity of compound against subaxillary implanted 6C3HED lymphosarcoma implanted in C3H mice at a dose of 50 mg/kg administered perorally twice daily for a period of 8 days.; assay type: functional; conditions: 192 h, route oral; procedure, shortened: as §2
# Mus musculus [11] = experiment: In vivo antitumor activity of compound against subaxillary implanted 6C3HED lymphosarcoma implanted in C3H mice at a dose of 200 mg/kg administered perorally twice daily for a period of 8 days.; assay type: functional; conditions: 192 h, route oral; procedure, shortened: as §2
# Mus musculus [12] = experiment: In vivo antitumor activity of compound against subaxillary implanted 6C3HED lymphosarcoma implanted in C3H mice at a dose of 150 mg/kg administered intraperitoneally daily for a period of 8 days.; assay type: functional; conditions: ip, 192 h, route intraperitoneal; procedure, shortened: as §2
# Mus musculus [13] = experiment: as §3; assay type: functional; procedure, shortened: as §1
smiles,measurement,setting,value
Cc1ccc([S+](N)([O-])=NC(=O)Nc2ccc(Cl)cc2)cc1 (stereo in doubt; 16(+)),Dose converted,[1],< 0.3%
same,Dose converted,[2],17%
same,Inhibition,Mus musculus [3],5%
CCN[S+]([O-])(=NC(=O)Nc1ccc(Cl)cc1)c1ccc(C)cc1 (stereo not drawn),IC50,CCRF-CEM,13.8 µg/mL
same,inhibition in vivo at 150 mg/kg,Mus musculus [3],87%
CC(=O)N(C(=O)N=[S+]([O-])(c1ccc(C)cc1)N(C)C(C)=O)c1ccc(Cl)cc1 (stereo not drawn),IC50,CCRF-CEM,5.6 µg/mL
same,inhibition in vivo at 150 mg/kg,Mus musculus [3],83%
"Cc1ccc([S+](N)([O-])=NC(=O)Nc2ccc(Cl)cc2)cc1 (single isomer, unassigned; (-))",Activity,[4],0.58 µM
same,inhibition in vivo at 75 mg/kg,Mus musculus [5],100%
same,Lethality,Mus musculus [6],60%
same,Dose converted,[1],4.7%
same,Dose converted,[2],18%
same,Inhibition,Mus musculus [3],100%
Cc1ccc(NC(=O)N=[S+](N)([O-])c2ccc(C)cc2)cc1 (stereo not drawn),inhibition in vivo at 300 mg/kg,Mus musculus [7],40%
same,IC50,CCRF-CEM,> 20 µg/mL
CC(=O)N(C)[S+]([O-])(=NC(=O)Nc1ccc(Cl)cc1)c1ccc(C)cc1 (stereo not drawn),IC50,CCRF-CEM,9.6 µg/mL
same,inhibition in vivo at 150 mg/kg,Mus musculus [3],98%
CCCCN(C(C)=O)[S+]([O-])(=NC(=O)Nc1ccc(Cl)cc1)c1ccc(C)cc1 (stereo not drawn),inhibition in vivo at 300 mg/kg,Mus musculus [8],53%
same,IC50,CCRF-CEM,12.5 µg/mL
N[S+]([O-])(=NC(=O)Nc1ccc(Cl)cc1)c1ccc(CO)cc1 (stereo not drawn),inhibition in vivo at 75 mg/kg,Mus musculus [5],99%
same,IC50,CCRF-CEM,> 20 µg/mL
Cc1ccc([S+](N)([O-])=NC(=O)Nc2ccccc2)cc1 (stereo not drawn),IC50,CCRF-CEM,> 20 µg/mL
same,inhibition in vivo at 150 mg/kg,Mus musculus [3],0%
CCCCNC(=O)N=[S+](N)([O-])c1ccc(C)cc1 (stereo not drawn),inhibition in vivo at 300 mg/kg,Mus musculus [9],12%
same,IC50,CCRF-CEM,> 20 µg/mL
CC(=O)OCc1ccc([S+](N)([O-])=NC(=O)Nc2ccc(Cl)cc2)cc1 (stereo not drawn),IC50,CCRF-CEM,> 20 µg/mL
same,inhibition in vivo at 50 mg/kg,Mus musculus [10],87%
Cc1ccc([S+]([O-])(=NC(=O)Nc2ccc(Cl)cc2)NCCc2ccccc2)cc1 (stereo not drawn),inhibition in vivo at 300 mg/kg,Mus musculus [8],48%
same,IC50,CCRF-CEM,5.3 µg/mL
Cc1cc(C)cc([S+](N)([O-])=NC(=O)Nc2ccc(Cl)cc2)c1 (stereo not drawn),IC50,CCRF-CEM,20 µg/mL
same,inhibition in vivo at 200 mg/kg,Mus musculus [11],77%
Cc1ccc([S+](N)([O-])=NC(=O)Nc2ccc(Br)cc2)cc1 (stereo not drawn),IC50,CCRF-CEM,> 20 µg/mL
same,inhibition in vivo at 150 mg/kg,Mus musculus [3],100%
Cc1ccc([S+]([O-])(=NC(=O)Nc2ccc(Cl)cc2)NCC(C)C)cc1 (stereo not drawn),inhibition in vivo at 75 mg/kg,Mus musculus [5],85%
same,IC50,CCRF-CEM,0.7 µg/mL
N[S+]([O-])(=NC(=O)Nc1ccc(Cl)cc1)c1ccc(Br)cc1 (stereo not drawn),IC50,CCRF-CEM,10.6 µg/mL
same,inhibition in vivo at 150 mg/kg,Mus musculus [3],89%
Cc1ccc([S+](N)([O-])=NC(=O)Nc2ccc(C(F)(F)F)cc2)cc1 (stereo not drawn),IC50,CCRF-CEM,> 20 µg/mL
Cc1ccc([S+](N)([O-])=NC(=O)N(C)c2ccc(Cl)cc2)cc1 (stereo not drawn),IC50,CCRF-CEM,> 20 µg/mL
same,inhibition in vivo at 150 mg/kg,Mus musculus [3],83%
Cc1ccc([S+](N)([O-])=NC(=O)Nc2ccc(O)cc2)cc1 (stereo not drawn),inhibition in vivo at 300 mg/kg,Mus musculus [9],11%
same,IC50,CCRF-CEM,> 20 µg/mL
N[S+]([O-])(=NC(=O)Nc1ccc(Cl)cc1)c1ccccc1 (stereo not drawn),inhibition in vivo at 300 mg/kg,Mus musculus [8],0%
same,IC50,CCRF-CEM,> 20 µg/mL
N[S+]([O-])(=NC(=O)Nc1ccc(Cl)cc1)c1ccc(C=O)cc1 (stereo not drawn),inhibition in vivo at 150 mg/kg,Mus musculus [12],80%
same,IC50,CCRF-CEM,5.6 µg/mL
Cc1ccc([S+](N)([O-])=NC(=O)Nc2ccc(F)cc2)cc1 (stereo not drawn),inhibition in vivo at 300 mg/kg,Mus musculus [8],0%
same,IC50,CCRF-CEM,> 20 µg/mL
Cc1ccc([S+]([O-])(=NC(=O)Nc2ccc(Cl)cc2)Nc2ccccc2)cc1 (stereo not drawn),inhibition in vivo at 300 mg/kg,Mus musculus [7],5%
same,IC50,CCRF-CEM,7 µg/mL
Cc1ccc(S(=O)(=O)NC(=O)Nc2ccc(Cl)cc2)cc1 [LY-181984],Activity,Mus musculus [13],1.02 µM
same,inhibition in vivo at 150 mg/kg,Mus musculus [3],93%
Cc1ccc([S+]([O-])(=NC(=O)Nc2ccc(Cl)cc2)NCc2ccccc2)cc1 (stereo not drawn),inhibition in vivo at 300 mg/kg,Mus musculus [8],87%
same,IC50,CCRF-CEM,8.7 µg/mL
C=CCN[S+]([O-])(=NC(=O)Nc1ccc(Cl)cc1)c1ccc(C)cc1 (stereo not drawn),inhibition in vivo at 300 mg/kg,Mus musculus [8],45%
same,IC50,CCRF-CEM,10 µg/mL
Cc1ccc([S+]([O-])(=NC(=O)Nc2ccc(Cl)cc2)NC(C)C)cc1 (stereo not drawn),inhibition in vivo at 75 mg/kg,Mus musculus [5],86%
same,IC50,CCRF-CEM,1.4 µg/mL
